Measured values reported in article PMC6944222 (Toxicological Sciences, 2019).

Legend:
[1] = IVIVE of total hepatic intrinsic clearance; format: in vitro ADME, human; conditions: for Hepatic CLint_vivo: model estimated; for total CLint_vivo estimated with HLMs and cytosol (subcellular fraction): subcellular fraction-based IVIVE
Method in brief: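 Pooled human liver microsomes and cytosol from 150 adults (75 male, 75 female). […] In vitro CLint was scaled to the in vivo hepatic value using microsomal or cytosolic protein content and liver weight. Enzyme ontogeny was expressed as a fraction of adult expression.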

[2] = system: expressed human CYP and CES enzymes; format: in vitro ADME; conditions: for total in vivo CLint estimated with expressed enzymes: expressed enzyme-based IVIVE; for metabolism profile (enzymes responsible): human hepatic CYP and CES enzymes
[3] = stated as known, no reference given; cited from earlier work
[4] = ref Willemin et al. (2015); cited from earlier work

## CC1(C)[C@H](C(=O)O[C@H](C#N)c2cccc(Oc3ccccc3)c2)[C@@H]1C=C(Br)Br [DLM, deltamethrin]
[1]; person five
  Hepatic CLint_vivo: 2066 L/h
[1]; person four
  Hepatic CLint_vivo: 1282 L/h
[1]; person one
  Hepatic CLint_vivo: 375 L/h
[1]; person six
  Hepatic CLint_vivo: 2417 L/h
[1]; person three
  Hepatic CLint_vivo: 565 L/h
[1]; person two
  Hepatic CLint_vivo: 224 L/h
[1]
  total CLint_vivo estimated with HLMs and cytosol (subcellular fraction): 7,418 l/h/kg liver
[2]
  total in vivo CLint estimated with expressed enzymes: 36,782 l/h/kg liver
[3]
  log Kow: 4.61

## CC1(C)[C@H](C(=O)OCc2cccc(Oc3ccccc3)c2)[C@@H]1C=C(Cl)Cl [CPM, cis-permethrin]
[1]; person five
  Hepatic CLint_vivo: 186 L/h
[1]; person four
  Hepatic CLint_vivo: 115 L/h
[1]; person one
  Hepatic CLint_vivo: 34 L/h
[1]; person six
  Hepatic CLint_vivo: 217 L/h
[1]; person three
  Hepatic CLint_vivo: 51 L/h
[1]; person two
  Hepatic CLint_vivo: 20 L/h
[1]
  total CLint_vivo estimated with HLMs and cytosol (subcellular fraction): 6,68 l/h/kg liver
[2]; IVIVE of expressed enzyme data
  contribution of CES enzymes to human hepatic metabolism: more than 70%
[2]
  total in vivo CLint estimated with expressed enzymes: 70,481 l/h/kg liver
  metabolism profile (enzymes responsible): metabolized by CYP and CES enzymes
[3]
  log Kow: 6.1
[4]
  in vivo CLint in cryopreserved hepatocytes: 60 l/h/kg liver

## Cc1c(COC(=O)[C@@H]2[C@H](/C=C(\Cl)C(F)(F)F)C2(C)C)cccc1-c1ccccc1 (racemic) [Bifenthrin, bifenthrin]
[1]; person five
  Hepatic CLint_vivo: 58 L/h
[1]; person four
  Hepatic CLint_vivo: 36 L/h
[1]; person one
  Hepatic CLint_vivo: 10 L/h
[1]; person six
  Hepatic CLint_vivo: 67 L/h
[1]; person three
  Hepatic CLint_vivo: 16 L/h
[1]; person two
  Hepatic CLint_vivo: 5 L/h
[2]
  total in vivo CLint estimated with expressed enzymes: 145 l/h/kg liver
  metabolism profile (enzymes responsible): metabolized only by CYP enzymes
